Source: article PMC5394958 (Haematologica, 2016)
Where “and” joins values, the source holds several entries; their conditions need not be identical. Equal entries are not always repeated. Where two headings read alike, the source gives them in different places.

Tests used:
[1] = tested on: T315I BCR-ABL1 mutation; details: cited from earlier work
[2] = tested on: chronic myeloid leukemia; details: CP-CML patients; cited from earlier work
[3] = Phase 1 safety: adverse events; format: in vivo, human
Outline: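 First-in-human, multicenter, single-arm oral study in 57 patients, given daily in 28-day cycles. Powder-in-capsule doses escalated from 57 mg QD to 1200 mg QD over 11 cohorts, doubling between the initial single-patient cohorts. Titration was accelerated 3+3, switching to standard 3+3 at grade ≥2 AEs. Tablet cohorts followed, up to 200 mg BID. AEs were graded by NCI CTC v3.0, and DLTs were assessed in cycle 1.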

[4] = Plasma pharmacokinetics after multiple oral doses; format: in vivo, human; details: for Tmax: median Tmax
[5] = tested on: chronic myeloid leukemia; test: Clinical response in CML patients; format: in vivo, human
[6] = tested on: acute myeloid leukemia; test: Clinical response in AML patients; format: in vivo, human; details: 5 patients with AML
Outline: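 Relapsed or refractory AML patients (ECOG ≤1) received oral drug daily in continuous 28-day cycles. Powder-in-capsule dosing ran from 57 mg QD up to 1200 mg QD, and tablets from 100 mg. Intra-patient dose escalation was allowed. Disease response was assessed locally every 3 cycles by standard criteria.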

[7] = tested on: BCR-ABL1 or FLT3; test: Ex vivo incubation of patient whole blood, phosphorylation of CRKL or FLT3; format: cell-based; details: Homo sapiens, read-out: IC50 for inhibition of phosphorylation
Outline: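 Predose screening whole blood from TKI-resistant CML or AML patients was incubated with test compound ex vivo. Mononuclear cells were then fixed and permeabilized. Phosphorylation of CRKL or FLT3 was measured, with pCRKL read by flow cytometry. IC50 for inhibition of phosphorylation was determined per evaluable sample.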

[8] = tested on: BCR-ABL1 or FLT3; test: Pharmacodynamics in dosed patients: pCRKL / pSTAT5 in blood cells; format: in vivo, human; details: of 45 patients with evaluable samples
[9] = tested on: TIE2; test: Plasma angiopoietin 2; format: in vivo, human; details: Day 22 compared to baseline
[10] = Human plasma protein binding; format: in vitro ADME
[11] = format: in vivo, human
[12] = tested on: c-ABL1; details: cited from earlier work
[13] = tested on: TIE2; details: cited from earlier work
[14] = tested on: TRKA; details: cited from earlier work
[15] = tested on: TRKB; details: cited from earlier work
[16] = tested on: BCR-ABL1 T315I; details: cited from earlier work

SMILES: Cc1ccc(C(=O)Nc2ccc(CN3CCN(C)CC3)c(C(F)(F)F)c2)cc1C#Cc1cnc2cccnn12 [ponatinib]
- effectiveness against the T315I mutation [1]: effective

SMILES: COC(=O)C[C@](O)(CCCC(C)(C)O)C(=O)O[C@@H]1C(OC)=C[C@]23CCCN2CCc2cc4c(cc2[C@H]13)OCO4 [omacetaxine mepesuccinate]
- cytogenetic responses [2]: ~ 20%

SMILES: COc1cc(Nc2c(C#N)cnc3cc(OCCCN4CCN(C)CC4)c(OC)cc23)c(Cl)cc1Cl [bosutinib]
- effectiveness against the T315I BCR-ABL1 mutation [1]: not effective

SMILES: CNC(=O)c1cc(Oc2ccc(NC(=O)Nc3cc(C(C)(C)C)nn3-c3ccc4ncccc4c3)c(F)c2)ccn1 [rebastinib]
- patients with DLT in first cycle ([3]; 200 mg BID tablet): 2 n
- patients with DLT in first cycle ([3]; 1200 mg QD PIC): 1 n
- SAE muscular weakness ([3]; N=57): 4 patients
- patients with AEs suggestive of nervous system disorders, any grade ([3]; N=57): 33%
- patients with Grade 3 or 4 AE ([3]; N=57): 34 patients
- patients with SAEs related to study treatment ([3]; N=57): 18 patients
- patients with musculoskeletal disorders of all grades ([3]; N=57): 22 patients
- patients with serious adverse events (SAEs) ([3]; N=57): 34 patients
- patients with visual abnormalities ([3]; N=57): 19 patients
- treatment-related SAE ([3]; dose levels below 300 mg BID (PIC) and 100 mg QD (tablet)): No treatment-related SAE
- CML patients with AEs suggestive of potential ≥Grade 3 cardiomyopathy ([3]; in vivo): 4 patients
- Dose-limiting toxicities ([3]; in vivo): dysarthria, muscle weakness, and peripheral neuropathy
- patients discontinued due to musculoskeletal disorders ([3]; in vivo): 2 patients
- patients with at least one AE of any grade ([3]; in vivo): 57 (100%) patients (%)
- deaths deemed related ([3]; n=8 deaths): none
- patients with visual abnormalities first reported during Cycle 1 ([3]; of 19): 10 patients
- patients with Grade 3 musculoskeletal events ([3]; of 22): 13 patients
- patients with musculoskeletal disorders during Cycle 1 ([3]; of 22): 14 patients
- patients with Grade 3 AESI possibly or probably related ([3]; of 27 additional patients at 150 mg BID): 18 patients
- maximum tolerated dose (MTD) ([3]; tablets, twice daily (BID)): 150 mg
- free drug in circulation ([4]; at 200 ng/mL, based on plasma protein binding): ~ 1.3 nM
- Bioavailability, formulated tablets compared to unformulated capsules ([4]; human, plasma, oral): 3- to 4 fold
- Exposure, tablets compared to PIC ([4]; human, plasma, oral): approximately 3 fold
- half-life ([4]; human, plasma, oral): 720 to 900 min
- initial distribution phase from Tmax ([4]; human, plasma, oral): 6–8 hours postdose
- trough concentrations as % of Cmax ([4]; human, plasma, oral): 10–20%
- Tmax ([4]; human, plasma, oral, PIC): 2 h
- Tmax ([4]; human, plasma, oral, tablets): 1 to 1.5 h
- Average plasma levels ([4]; ~1–4 hours postdose, 150 mg BID): 200 ng/mL and 360 nM
- patients with complete cytogenetic response ([5]; T315I): 1 patients
- patients with complete hematologic response ([5]; T315I): 4 patients
- patients with major molecular response ([5]; T315I): 2 patients
- patients with minor cytogenetic response ([5]; T315I): 3 patients
- patients with minor hematologic response ([5]; T315I): 0 patients
- patients with partial cytogenetic response ([5]; T315I): 1 patients
- patients with partial hematologic response ([5]; T315I): 3 patients
- patients with complete hematologic response ([5]; fifty evaluable): 8 patients
- patients with minor hematologic response ([5]; fifty evaluable): 3 patients
- patients with partial hematologic response ([5]; fifty evaluable): 4 patients
- overall cytogenetic response rate of CML patients ([5]; human, in vivo): 21%
- complete hematologic responses ([5]; in 40 evaluable CML patients): Eight
- patients with complete cytogenetic response ([5]; of 37 evaluable): 2 patients
- patients with cytogenetic response ([5]; of 37 evaluable): 8 patients
- patients with minor cytogenetic response ([5]; of 37 evaluable): 4 patients
- patients with partial cytogenetic response ([5]; of 37 evaluable): 2 patients
- patients with molecular response (major molecular response) ([5]; of 40 evaluable): Four
- AML patients with a response [6]: None
- IC50 [7]: < 200 nM
- patients with significant (>50%) inhibition of phosphorylation of CRKL and/or STAT5 [8]: 20 patients
- patient samples with ANG2 increases [9]: 19/20
- fraction unbound [10]: 0.0035
- patients with nervous system disorders ([11]; high Cmax subgroup): 13 patients
- patients with nervous system disorders ([11]; low Cmax subgroup): 7 patients
- patients with nervous system disorders ([11]; middle Cmax subgroup): 5 patients
- IC50 [12]: 0.7 nM
- IC50 [13]: 0.058 nM
- IC50 [14]: 0.17 nM
- IC50 [15]: 0.42 nM
- efficacy in mouse model [16]: effective

SMILES: Cc1cn(-c2cc(NC(=O)c3ccc(C)c(Nc4nccc(-c5cccnc5)n4)c3)cc(C(F)(F)F)c2)cn1 [nilotinib]
- effectiveness against the T315I BCR-ABL1 mutation [1]: not effective
